Measured values reported in ChEMBL document CHEMBL1126643, “Synthesis and evaluation of 2-pyridinone derivatives as HIV-1-specific reverse transcriptase inhibitors. 4. 3-[2-(Benzoxazol-2-yl)ethyl]-5-ethyl-6-methylpyridin-2(1H)-one and analogues” (J Med Chem, 1993).

Key:
[1] = molecular target: T1, Human immunodeficiency virus type 1 reverse transcriptase (Human immunodeficiency virus 1, UniProt Q72547); experiment: Tested for inhibition against HIV-1 RT (used (poly)rC-(oligo)dG as the template)
[2] = Plasma equilibrium dissociation constant was determined; format: functional, cell-free, Homo sapiens
Procedure, shortened: (§1)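 Compound from 1 mM DMSO stock added to pH 7.4 phosphate/NaCl buffer with human plasma (10-fold diluted plasma), initial compound 10 μM; triplicate aliquots centrifuged through filter tubes, filtrate analysed by HPLC.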

[3] = molecular target: Human immunodeficiency virus type 1 reverse transcriptase (Human immunodeficiency virus 1) (UniProt Q72547); experiment: Cell culture inhibitor concentration required to inhibit the spread of HIV-1 strain III B infection in MT-4 human T-lymphoid cells; format: functional, cell-based
[4] = Percent unbound determined for whole normal human plasma; format: functional; procedure, shortened: as §1
[5] = molecular target: T1, Human immunodeficiency virus type 1 reverse transcriptase; experiment: Inhibition against HIV-1 RT (used (poly)rC-(oligo)dG as the template); not characterized
[6] = Half life was determined; format: ADME; details: 0.1 N HCl in 90% ethanol
Procedure, shortened: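 Acid hydrolysis: stock aliquot added to stirred ethanol/1 N HCl (8.9:1.0 mL) at 37 °C; aliquots withdrawn at intervals, quenched into pH 7.7 0.1 M MES buffer and analysed by HPLC.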

| SMILES | IC50 [1] [µM] | further results |
| --- | --- | --- |
| CCc1c[nH]c(=O)c(CCc2nc3ccccc3o2)c1 | 0.177 | – |
| Cc1nc(O)c(CCc2nc3ccccc3o2)cc1CO | 3.4 | – |
| CCc1cc(CCc2nc3c(C)cccc3o2)c(O)nc1C | – | Kd [2]: 2.45 µM; IC95 [3]: 0.1 µM; Unbound [4]: 0.4% |
| CCc1cc(CCCc2nc3ccccc3o2)c(O)nc1C | 16 | – |
| CCc1cc(CCc2ccccc2)c(=O)[nH]c1C | 50 | – |
| CCc1cc(CCc2nc3c(C)ccc(C)c3o2)c(=S)[nH]c1C | 0.052 | – |
| CCc1cc(CCc2nc3c(Cl)ccc(Cl)c3o2)c(S)nc1C | 0.03 | IC95 [3]: 0.1 µM |
| CCc1cc(OCc2nc3c(Cl)ccc(Cl)c3o2)c(O)nc1C | – | IC95 [3]: 0.2 µM |
| CCc1cc(CCc2nc3c(F)cccc3o2)c(S)nc1C | – | IC95 [3]: 0.1 µM |
| CCc1cc(CCc2nc3cccc(Cl)c3o2)c(S)nc1C | – | IC95 [3]: 0.2 µM |
| CCc1cc(CCc2nc3cccc(C)c3o2)c(=O)[nH]c1C | 0.04 | – |
| CCc1cc(S(=O)(=O)Cc2nc3c(Cl)ccc(Cl)c3o2)c(O)nc1C | 0.205 | – |
| Cc1nc(O)c(CCc2nc3ccccc3o2)cc1C#N | 0.31 | – |
| CCc1cc(CCc2nc3c(Cl)cccc3o2)c(O)nc1C | 0.062 | Kd [2]: 17.6 µM; IC95 [3]: 0.1 µM; Unbound [4]: 3% |
| CCc1cc(CCc2nc3c(F)ccc(F)c3o2)c(=S)[nH]c1C | 0.015 | – |
| CCc1cc(CCC(=O)Nc2ccccc2O)c(=O)[nH]c1C | 5.4 | – |
| CCc1cc(CCc2nc3c(C)ccc(C)c3o2)c(O)nc1C | – | Kd [2]: 1.21 µM; IC95 [3]: 0.3 µM; Unbound [4]: 0.2% |
| CCc1cc(CCc2nc3c(C)ccc(C)c3o2)c(S)nc1C | – | IC95 [3]: 0.2 µM |
| Cc1[nH]c(=O)c(CCc2nc3ccccc3o2)cc1C(N)=O | 41.5 | – |
| CCc1cc(CCc2nc3c(F)ccc(F)c3o2)c(S)nc1C | – | IC95 [3]: 0.2 µM |
| CCc1cc(CCc2nc3cccc(F)c3o2)c(O)nc1C | 0.037 | Kd [2]: 8.16 µM; Unbound [4]: 1.4% |
| CCc1cc(CCc2ccc3ccccc3n2)c(O)nc1C | 2.45 | – |
| COCc1cc(CCc2nc3ccccc3o2)c(=O)[nH]c1C | 2.1 | – |

| SMILES | IC50 [1] [µM] | further results |
| --- | --- | --- |
| CCc1cc(CCc2nc3cccc(Cl)c3o2)c(O)nc1C | 0.039 | Kd [2]: 4.16 µM; IC95 [3]: 0.1 µM; Unbound [4]: 0.7% |
| CCc1cc(/C=C\c2nc3ccccc3o2)c(=O)[nH]c1C | 3 | – |
| CCc1cc(CCc2nc3ccccc3o2)c(S)nc1C | 0.024 | IC95 [3]: 0.2 µM |
| CCc1cc(CCc2nc3c(F)cccc3o2)c(O)nc1C | 0.015 | Kd [2]: 24 µM; IC95 [3]: 0.05 µM; Unbound [4]: 4% |
| Cc1nc(O)c(CCc2nc3ccccc3o2)cc1N(C)C | 1.85 | – |
| CCc1cc(CCc2nc3ccc(F)cc3o2)c(O)nc1C | 0.442 | – |
| CCc1cc(/C=C/c2nc3ccccc3o2)c(O)nc1C | 5.9 | – |
| CCc1cc(CCC2=NC3CCCCC3O2)c(=O)[nH]c1C (stereo not drawn) | 0.058 | – |
| CCc1cc(CCc2ccc3ccccc3c2)c(=O)[nH]c1C | 8.4 | – |
| CCc1cc(CCc2cc3ccccc3o2)c(O)nc1C | 0.13 | – |
| Cc1cc(CCc2nc3ccccc3o2)c(O)nc1C | 0.17 | – |
| Cc1[nH]c(=O)c(CCc2nc3ccccc3o2)cc1C(C)C | 0.048 | – |
| CCc1cc(CCc2cc3cnccc3o2)c(O)nc1C | 13.5 | – |
| CCc1cc(OCC(=O)Nc2ccccc2O)c(O)nc1C | – | IC50 [5]: not characterized |
| CCc1cc(CCc2nc3cc(F)ccc3o2)c(=O)[nH]c1C | 1.7 | – |
| CCc1cc(CCc2nc3c(Cl)ccc(Cl)c3o2)c(O)nc1C | – | Kd [2]: 0.76 µM; IC95 [3]: 0.05 µM; Unbound [4]: 0.1% |
| Cc1cc(CCc2nc3c(Cl)ccc(Cl)c3o2)c(=O)[nH]c1C | 0.097 | – |
| CCc1cc(NCc2nc3ccccc3o2)c(O)nc1C | – | half-life [6]: 35 min; IC95 [3]: 0.8 µM |
| CCc1cc(SCc2nc3c(Cl)ccc(Cl)c3o2)c(O)nc1C | – | IC95 [3]: 0.05 µM |
| CCc1cc(CCc2nc3cccc(Cl)c3o2)c(=S)[nH]c1C | 0.029 | – |
| CCc1cc(CCc2nc3c(F)cccc3o2)c(=S)[nH]c1C | 0.013 | – |
| CCc1cc(CCc2nc3cccc(F)c3o2)c(S)nc1C | – | IC95 [3]: 0.2 µM |
| CCc1cc(SCc2nc3c(Cl)ccc(Cl)c3o2)c(=O)[nH]c1C | 0.011 | half-life [6]: 34 min |

| SMILES | IC50 [1] [µM] | further results |
| --- | --- | --- |
| CCc1cc(CCc2nc3c(F)ccc(F)c3o2)c(O)nc1C | 0.014 | Kd [2]: 18.2 µM; IC95 [3]: 0.05 µM; Unbound [4]: 3% |
| CCC1=C(C)NC(N)C(CCc2nc3ccccc3o2)=C1 (stereo not drawn) | 100 | – |
| CCc1cc(CCc2nc3ccccc3o2)c(O)nc1C | 0.023 | half-life [6]: 218 min; Kd [2]: 21.6 µM; IC95 [3]: 0.1 µM; Unbound [4]: 4% |
| CCCc1cc(CCc2nc3c(Cl)ccc(Cl)c3o2)c(=O)[nH]c1C | 0.034 | – |
| CCc1cc(CCc2nc3cccc(F)c3o2)c(=S)[nH]c1C | 0.043 | – |
| CCc1cc(NCC(=O)Nc2ccccc2O)c(O)nc1C | – | IC50 [5]: not characterized |
| CCc1cc(Cc2nc3ccccc3o2)c(O)nc1C | 45 | – |
| CCc1cc(NCC(=O)Nc2c(O)cc(Cl)cc2Cl)c(O)nc1C | > 300 | – |
| CCc1cc(CCc2nc3c(Cl)cccc3o2)c(S)nc1C | 0.03 | – |
| Cc1nc(O)c(CCc2nc3ccccc3o2)cc1-c1ccccc1 | 1.1 | – |
| CCc1cc(CCc2nc3ccc(C)cc3o2)c(=O)[nH]c1C | 0.172 | – |
| CCc1cc(CCC(=O)Nc2c(O)cc(Cl)cc2Cl)c(O)nc1C | > 300 | – |
| CCc1cc(CCc2ccccn2)c(O)nc1C | 260 | – |
| CCc1cc(CCc2ncc(-c3ccccc3)o2)c(O)nc1C | 0.385 | – |
| CCc1cc(OCc2nc3ccccc3o2)c(=O)[nH]c1C | 0.191 | half-life [6]: 12 min |
| CCc1cc(CCc2nc3c(Cl)ccc(Cl)c3o2)c(=O)[nH]c1C | 0.014 | – |
| CCc1cc(OCc2nc3c(Cl)ccc(Cl)c3o2)c(=O)[nH]c1C | 0.088 | half-life [6]: 11 min |
| CCc1cc(CNc2nc3ccccc3o2)c(O)nc1C | 1.25 | IC95 [3]: 10 µM |
| CCCc1cc(CCc2nc3ccccc3o2)c(O)nc1C | 0.083 | – |
| CCc1cc([S+]([O-])Cc2nc3c(Cl)ccc(Cl)c3o2)c(O)nc1C (stereo not drawn) | 1.4 | – |
| CCc1cc(CCc2nc3c(C)cccc3o2)c(=O)[nH]c1C | 0.033 | – |
| CCc1cc(NCc2nc3c(Cl)ccc(Cl)c3o2)c(O)nc1C [L-697661] | 0.02 | half-life [6]: 17 min; IC95 [3]: 0.1 µM; Unbound [4]: 0.4% |
| CCc1cc(CCc2nc3c(C)ccc(C)c3o2)c(=O)[nH]c1C | 0.028 | – |
